# Experimental data collected from several papers.
# Compare with care: the assays were run in different laboratories.
# Target: Inhibitor of nuclear factor kappa-B kinase subunit alpha (CHUK, Homo sapiens, UniProt O15111)
# One construct used (O15111 1-745): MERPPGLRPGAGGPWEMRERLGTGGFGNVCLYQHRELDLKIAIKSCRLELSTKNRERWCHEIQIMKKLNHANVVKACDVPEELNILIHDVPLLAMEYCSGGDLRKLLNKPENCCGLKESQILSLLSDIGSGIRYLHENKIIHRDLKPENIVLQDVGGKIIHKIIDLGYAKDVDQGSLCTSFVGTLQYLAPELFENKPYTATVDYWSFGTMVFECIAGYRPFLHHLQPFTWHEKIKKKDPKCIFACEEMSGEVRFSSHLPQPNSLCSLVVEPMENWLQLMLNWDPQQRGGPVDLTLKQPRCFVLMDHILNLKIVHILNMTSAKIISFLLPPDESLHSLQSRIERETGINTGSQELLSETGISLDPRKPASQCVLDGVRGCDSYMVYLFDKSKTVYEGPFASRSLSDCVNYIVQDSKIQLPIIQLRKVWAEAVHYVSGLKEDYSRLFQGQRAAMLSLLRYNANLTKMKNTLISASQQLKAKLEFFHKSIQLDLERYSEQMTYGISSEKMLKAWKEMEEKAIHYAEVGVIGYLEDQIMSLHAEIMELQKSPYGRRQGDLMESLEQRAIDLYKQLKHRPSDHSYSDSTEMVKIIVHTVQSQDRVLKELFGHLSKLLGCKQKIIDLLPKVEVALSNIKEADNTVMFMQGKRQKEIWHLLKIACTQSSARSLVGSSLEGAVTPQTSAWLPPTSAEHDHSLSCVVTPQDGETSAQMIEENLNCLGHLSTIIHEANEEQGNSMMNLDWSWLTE
SMILES,effect on,mode,technique,tested at,endpoint,result
CN([C@@H]1CCc2c(CC(=O)O)c3cc(S(C)(=O)=O)ccc3n2C1)S(=O)(=O)c1ccc(F)cc1,cell-free assay,,competition with immobilised ligand,1 µM,remaining binding,100%
O=C1NC(=O)c2cc(Nc3ccc(F)cc3)c(Nc3ccc(F)cc3)cc21,cell-free assay,inhibitor,,0.5 µM,remaining signal,99.2%
CNCc1ccc(-c2cc(-c3nc(-c4ccc(S(=O)(=O)C(C)C)cc4)cnc3N)on2)cc1,enzyme activity,inhibitor,,0.4 µM,inhibition,17%
O=C(NCc1ncc(C(F)(F)F)cc1Cl)c1ccc2c(c1)C1(CCS(=O)(=O)CC1)[C@H](C1CC1)N2S(=O)(=O)c1ccc(F)cc1,cell-free assay,,competition with immobilised ligand,1 µM,remaining binding,77%
CCCOc1ccc(OC)c(F)c1C(=O)c1ccc(C(=O)N[C@@H]2CNC[C@H]2NC(=O)c2ccc3[nH]ncc3c2)cc1,enzyme activity,inhibitor,,10 µM,remaining activity,83%
CC(C)(C)c1nc2c(s1)c1nc(N)ncc1c1ccc(NS(=O)(=O)c3c(F)cccc3F)c(F)c12,enzyme activity,inhibitor,radiometric,1 µM,remaining activity,88%
CN(C)C(=O)Cn1cc(-c2nc(C3(c4ccc(-c5cnc(N)nc5)cc4)CC3)no2)cn1,cell-free assay,,competition with immobilised ligand,1 µM,remaining binding,100%
CC(C)(O)[C@H]1CC[C@H](Nc2ccc3ncc(-c4cccc(C(F)(F)F)c4)n3n2)CC1,enzyme activity,inhibitor,,1 µM,remaining activity,83.6%
Cc1ccc(NC(=O)c2ccc(CN3CCN(C)CC3)cc2)cc1Nc1nc(-c2cccnc2)cs1,cell-free assay,,,0.5 µM,remaining signal,96.2%
CSc1nc(C)c(-c2ccnc(Nc3ccc(N4CCOCC4)cc3)c2)[nH]1,enzyme activity,inhibitor,,10 µM,inhibition,48.8%
CCC(=O)N[C@@H]1CC[C@H](C(=O)N(C)c2ccc(-c3nc4ccccc4o3)cc2)C1,cell-free assay,,competition with immobilised ligand,1 µM,remaining binding,100%
CC(C)c1ccc(NC(=O)c2cccs2)c(-c2nc3ccccc3[nH]c2=O)c1,enzyme activity,inhibitor,,1 µM,activity vs control,104%
C#Cc1cccc(Nc2ncnc3cc(OCCOC)c(OCCOC)cc23)c1,cell-free assay,,,0.5 µM,remaining signal,94.2%
C[C@H](NC(=O)c1cnc2n1[C@](C)(Cc1ccc(C#N)cc1)C(=O)N2c1cc(Cl)c(F)c(Cl)c1)C(=O)NC1(c2ccccn2)CC1,cell-free assay,,competition with immobilised ligand,1 µM,remaining binding,100%
COc1cccc2c(NCc3ccccc3)nc(-n3c(N)nc4ccccc43)nc12,target engagement in cells,inhibitor,chemoproteomics,20 mM,inhibition,8.5%
Nc1ncnc2occ(-c3ccc(NC(=O)Nc4cc(C(F)(F)F)ccc4F)cc3)c12,enzyme activity,inhibitor,,20 µM,remaining activity,0%
Cc1sc(C(=O)NC2COC2)cc1-n1cc(NC(=O)Nc2c(F)cccc2Cl)cn1,enzyme activity,inhibitor,,10 µM,remaining activity,101%
CC(=O)N1CCC(c2ccc(C(=O)NC3=NCCN3)cc2C(F)(F)F)CC1,cell-free assay,,competition with immobilised ligand,1 µM,remaining binding,90%
Cc1cc(NC(=O)c2cccc3cc(-c4cccc5[nH]nc(N)c45)ccc23)ccc1F,enzyme activity,inhibitor,,0.1 µM,activity vs control,127%
NS(=O)(=O)c1cc(NC(=O)Cc2ccccc2)ccc1Oc1cccc(Cl)c1,cell-free assay,,competition with immobilised ligand,1 µM,remaining binding,63%
CNC(=O)c1cc(Oc2ccc(NC(=O)Nc3ccc(Cl)c(C(F)(F)F)c3)cc2)ccn1,enzyme activity,inhibitor,,10 µM,inhibition,-35%
O=C(Nc1nccs1)C(c1cc(F)ccc1O)N1Cc2ccccc2C1=O (stereo not drawn),enzyme activity,inhibitor,,1 µM,inhibition,16%
CCCCNc1ncc2c(-c3ccc(F)cc3)nn(C[C@H]3CC[C@H](N)CC3)c2n1,target engagement in cells,inhibitor,chemoproteomics,20 mM,inhibition,4.9%
CCN(CC)CCNC(=O)c1c(C)[nH]c(/C=C2\C(=O)Nc3ccc(F)cc32)c1C,enzyme activity,inhibitor,,0.3 µM,inhibition,-1%
